Experimental data reported in PubChem BioAssay AID504525 (Broad Institute, 2011).
Values without a mark were called inactive.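 Rule for the calls: active = fitted dose curve showing toxicity with half-maximal concentration at most ten times the top tested dose; inconclusive = flat curve with 30 to 70% toxicity, or poor fit; inactive = the rest.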

assay: cytotoxicity in NIH-3T3 mammalian cells, dose response, cytotoxicity control for antifungal drug resistance project, cell-based, fluconazole, powder samples, set 7 (AID 504525); conditions: NIH-3T3 viability with fluconazole, Alamar Blue, 48 h; series mostly up to 26 µM; activity change, negative = toxicity: at the top concentration
Method in brief: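 Assay system: NIH 3T3 fibroblast cells, Alamar Blue viability. Amount: 6,000 cells per well. Buffer or medium: Optimem growth medium with 2.5% fetal bovine serum. Probe or stimulus: fluconazole co-treatment at 8 µg/mL final. Compound: dose series up to 26 µM. Times: 48 h compound exposure at 37 °C. Measured by: Alamar Blue fluorescence, Ex 544/Em 590 nm.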

Structure (SMILES)	activity change, negative = toxicity [%]
COC(=O)Cn1nc(-c2cccc(F)c2)c2ccccc21	17.8
COC(=O)n1nc(-c2ccccc2)c2ccccc21	-1.06
COC(=O)Cn1nc(-c2ccccc2)c2cccnc21	22.7
CC1CCN(CCn2c3ccccc3c3nc4n(c(=O)c32)CCS4)CC1	30.3
COC(=O)Cn1nc(C2CCCCC2)c2ccccc21	22.7
O=C(Cn1c2ccc(F)cc2c2nc3n(c(=O)c21)CCS3)N1CCC(F)(F)C1	22
COC(=O)Cn1nc(-c2cccnc2)c2ccccc21	47.9
COC(=O)Cn1nc(-c2cccc(OC)c2)c2ccccc21	4.19
O=C(O)Cn1c2ccc(F)cc2c2nc3n(c(=O)c21)CCS3	-5.43
CN1CCN(C(=O)Cn2c3ccccc3c3nc4n(c(=O)c32)CCS4)CC1	-2.12
c1ccc(-c2nn(Cc3nnco3)c3ccccc23)cc1	16.2
COC(=O)Cn1nc(-c2cccc(C)c2)c2ccccc21	48.8
O=C(O)Cn1c2ccccc2c2nc3n(c(=O)c21)CCS3	15.2
COC(=O)Cn1nc(C2CC2)c2ccccc21	54.8
O=C(Cn1c2ccccc2c2nc3n(c(=O)c21)CCS3)N1CCC(F)(F)C1	5.93
CC1(O)CN(C(=O)Cn2c3ccccc3c3nc4n(c(=O)c32)CCS4)C1	7.45
O=C(Cn1c2ccc(F)cc2c2nc3n(c(=O)c21)CCS3)N1CC=CC1	24.5
O=C(Cn1c2ccccc2c2nc3n(c(=O)c21)CCS3)N1CC=CC1	-4.86
COC(=O)Cn1c2ccc(F)cc2c2nc3n(c(=O)c21)CCS3	15.6
COC(=O)Cn1nc(-c2cscn2)c2ccccc21	24.5
O=C(Cn1c2ccc(F)cc2c2nc3n(c(=O)c21)CCS3)N1CCC(F)(F)CC1	19.8
CCc1nn(CC(=O)OC)c2ccccc12	-12.6
COC(=O)Cn1nc(C(C)(C)C)c2ccccc21	73.8
COC(=O)Cn1nc(-c2cnco2)c2ccccc21	-21.2
O=C(Cn1c2ccccc2c2nc3n(c(=O)c21)CCS3)N1CCC(F)(F)CC1	3.61
